Compound activity deposited in PubChem by Sanford-Burnham Center for Chemical Genomics.
PPC-1+TRAIL kill – PPC-1 cancer cell killing with TRAIL present; cell killing (% activity), % at 4 µM or 5 µM; AID 1443; PPC-1 cells + TRAIL, ATPLite viability luminescence; actives 0.41% (n = 220,000);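 active = cell killing above 50% in the first pass at 4 µM, then a duplicate retest at 5 µM averaging 50% or more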;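 also: plate controls were cells with TRAIL plus DMSO for no effect and medium-only wells lacking cells for full effect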
FLuc inh counter – Photinus pyralis luciferase inhibition counter-screen; inhibition, % at 10 µM; ATPLite firefly luciferase biochemical luminescence, 10 min; actives 1.5% (n = 200,000);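 active = inhibition above about 50% when tested at 10 µM, limit read from the data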
Target sequence (P08659 whole entry, looked up): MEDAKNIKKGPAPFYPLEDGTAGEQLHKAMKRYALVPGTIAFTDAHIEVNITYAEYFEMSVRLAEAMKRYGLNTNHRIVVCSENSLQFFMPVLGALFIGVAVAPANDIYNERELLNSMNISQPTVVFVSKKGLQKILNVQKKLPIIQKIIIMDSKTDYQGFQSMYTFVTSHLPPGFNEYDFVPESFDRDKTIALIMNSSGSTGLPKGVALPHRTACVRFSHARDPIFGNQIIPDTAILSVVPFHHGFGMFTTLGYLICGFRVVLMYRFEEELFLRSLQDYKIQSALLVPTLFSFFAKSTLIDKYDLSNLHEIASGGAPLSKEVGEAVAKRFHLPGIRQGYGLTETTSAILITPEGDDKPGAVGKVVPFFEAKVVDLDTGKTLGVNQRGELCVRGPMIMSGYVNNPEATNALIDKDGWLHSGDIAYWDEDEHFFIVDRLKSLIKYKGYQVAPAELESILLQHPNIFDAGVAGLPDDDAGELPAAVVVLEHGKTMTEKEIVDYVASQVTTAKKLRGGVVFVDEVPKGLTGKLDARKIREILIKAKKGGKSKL
FLuc stim CS – affects firefly luciferase, flagging false hits in luciferase stimulation screens; P08659; ATPlite luciferase biochemical, luminescence, 10 min; 0 = ATP-free wells, 1 = DMSO control; activation factor at 10 µM; 200,000 tested, under 10 active;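 active = luciferase activation factor, scaled between plate controls, of at least 2 with compound at 10 µM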
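Material: Luciferase/luciferin reagent mix; Doses: test compounds dosed from 2 mM stocks in 100% DMSO; Schedule: 10 min incubation after luciferase reagent addition, room temperature; Measured by: luminescence from luciferase reaction; Read-out: luminescence gain marking luciferase activators.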
TRAIL sens C8 – sensitizes caspase-8 expressing cells to TRAIL. NB7+C8 cells + TRAIL, ATPlite viability luminescence. inhibition (viability loss, TRAIL sensitization), % at 10 µM. actives 1% (n = 360,000). AID 624354;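 active = compounds causing at least 50% loss of cell viability in the single-dose screen, relative to plate controls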
* hit, by the source's call. Only some compounds are listed: those with a hit (about 1.6% of all), similar ones and a draw of the others.

What do the screens show for `C/C(=C\C(=O)c1ccc(C)cc1)Nc1cccc(O)c1`?
PPC-1+TRAIL kill: 27.0; FLuc inh counter: 65.4*; FLuc stim CS: 0.3; TRAIL sens C8: 23.8

Results for CC1=NN(c2ccccc2)C(=O)/C1=C\C=C1/N(C)c2ccccc2C1(C)C ?
PPC-1+TRAIL kill: -29.6; FLuc inh counter: 0.0; FLuc stim CS: 1; TRAIL sens C8: 1.0

How did Cc1ccn2cc(-c3ccc(O)c(O)c3)nc2c1 do in these assays?
TRAIL sens C8: 76.4*

What do the screens show for `CCc1ccc(OC(=O)c2ccn(CC)n2)cc1`?
PPC-1+TRAIL kill: -26.8; FLuc inh counter: 75.1*; FLuc stim CS: 0.2; TRAIL sens C8: 28.1

What do the screens show for `C#Cc1cccc(Nc2nc(NCc3ccccc3OC)nc3ccsc23)c1`?
TRAIL sens C8: 45.6*

How did COc1ccc(N=Nc2n(C)c3ccccc3[n+]2C)cc1 do in these assays?
PPC-1+TRAIL kill: 92.2*

How did CCN(Cc1ccccc1)S(=O)(=O)c1cc(C(=O)NC2CCCCCC2)ccc1OC do in these assays?
PPC-1+TRAIL kill: 15.0; FLuc inh counter: -5.2; FLuc stim CS: 1.1; TRAIL sens C8: -7.2

Results for Cc1ccc(NC(CC(=O)c2ccccc2)c2ccc(F)cc2)cc1 (configuration not stated) ?
PPC-1+TRAIL kill: 11.4; FLuc inh counter: 0.0; FLuc stim CS: 1; TRAIL sens C8: 2.0

Results for Cc1occc1C(=O)N=Nc1c(O)n(C)c2ccccc12 ?
PPC-1+TRAIL kill: 40.6; FLuc inh counter: 59.6*; FLuc stim CS: 0.4; TRAIL sens C8: 34.8

What do the screens show for `CC(C)Cc1nc2oc3c(Cl)ncnc3c2c2c1CCC2`?
PPC-1+TRAIL kill: 45.4; FLuc inh counter: -4.3; FLuc stim CS: 1; TRAIL sens C8: 85.4*

Results for CC(=O)c1cccc(NS(=O)(=O)c2ccc(N/C=C\C(=O)c3ccc(C)cc3)cc2)c1 ?
PPC-1+TRAIL kill: 10.6; FLuc inh counter: -5.8; FLuc stim CS: 1.1; TRAIL sens C8: 33.8

What do the screens show for `Cc1ccc(-n2c(N)c(C(N)=O)sc2=S)c(C)c1`?
PPC-1+TRAIL kill: -1.0; FLuc inh counter: -4.9; FLuc stim CS: 1; TRAIL sens C8: 8.7

How did c1ccc(CCc2cc3ccccc3[nH]2)cc1 do in these assays?
TRAIL sens C8: 3.8

What do the screens show for `CCOC(=O)CSc1nc2cc(C)ccc2cc1C#N`?
PPC-1+TRAIL kill: 14.4; FLuc inh counter: -5.5; FLuc stim CS: 1.1; TRAIL sens C8: 52.6*

What do the screens show for `CCn1c(-c2cc(-c3ccc(C)cc3)nc3ccccc23)n[nH]c1=S`?
PPC-1+TRAIL kill: 18.9; FLuc inh counter: 32.2; FLuc stim CS: 0.7; TRAIL sens C8: 6.2

Results for C/C(=N\NC(=O)c1cc(C(C)C)[nH]n1)c1ccncc1 ?
TRAIL sens C8: 10.5

Results for O=C(NO)c1cc(OCC(F)(F)F)ccc1OCC(F)(F)F ?
PPC-1+TRAIL kill: -3.6; FLuc inh counter: 0.4; FLuc stim CS: 1; TRAIL sens C8: 50.8*

Results for Cc1ccsc1/C=N/NC(=O)c1ccccn1 ?
PPC-1+TRAIL kill: 13.8; FLuc inh counter: 46.1; FLuc stim CS: 0.5; TRAIL sens C8: 12.1

What do the screens show for `CC1CCc2c(sc(NC(=O)c3ccccc3C(=O)O)c2C#N)C1` (configuration not stated)?
PPC-1+TRAIL kill: 18.5; FLuc inh counter: 76.7*; FLuc stim CS: 0.2; TRAIL sens C8: -1.9

How did Cc1cccc(Cn2cnc3c(nnn3Cc3ccccc3F)c2=O)c1 do in these assays?
PPC-1+TRAIL kill: 1.7; FLuc inh counter: -9.9; FLuc stim CS: 1.1; TRAIL sens C8: -8.5

What do the screens show for `C(=N\Nc1ccccn1)/c1ccc2c(c1)OCCO2`?
PPC-1+TRAIL kill: 28.5; FLuc inh counter: 78.2*; FLuc stim CS: 0.2; TRAIL sens C8: 46.3

How did Cc1csc(NC(=O)CSc2nc3[nH]c(=O)cc(O)c3s2)n1 do in these assays?
TRAIL sens C8: 58.0*

What do the screens show for `Cc1nc(N2CCOCC2)c2cc(-c3ccccc3)sc2n1`?
PPC-1+TRAIL kill: 7.0; FLuc inh counter: 8.8; FLuc stim CS: 0.9; TRAIL sens C8: 6.8

What do the screens show for `Nc1c(C(=O)OCC(=O)Nc2ccc(Cl)cc2[N+](=O)[O-])[nH]c(=O)[nH]c1=O`?
PPC-1+TRAIL kill: 7.1; TRAIL sens C8: -9.7

Results for COC(=O)C(Cc1ccccc1)NC(=O)C(CC(C)C)NC(=O)OC(C)(C)C (configuration not stated) ?
PPC-1+TRAIL kill: -5.0; FLuc inh counter: -5.3; FLuc stim CS: 1.1; TRAIL sens C8: -6.3

How did O=C(c1ccco1)N1N=C(c2ccc(Cl)cc2)CC1c1ccco1 (configuration not stated) do in these assays?
TRAIL sens C8: 2.9

Results for CCOc1ccc(-n2nnnc2-c2nc3ccccc3s2)cc1 ?
PPC-1+TRAIL kill: 19.4; FLuc inh counter: 33.9; FLuc stim CS: 0.7; TRAIL sens C8: 63.2*

How did Cc1ccc(NC(=O)Nc2ccc3c(c2)N(C)C(=O)CS3)nc1 do in these assays?
PPC-1+TRAIL kill: 9.0; FLuc inh counter: -2.8; FLuc stim CS: 1; TRAIL sens C8: -5.3

Results for C=CCn1c(C)cc(C(=O)CSc2nc3ccccc3[nH]2)c1C ?
PPC-1+TRAIL kill: 29.3; FLuc inh counter: 54.8*; FLuc stim CS: 0.5; TRAIL sens C8: 46.0

What do the screens show for `CC(C)c1nnc(NC(=O)c2ccc3c(c2)OCO3)s1`?
PPC-1+TRAIL kill: 36.2; FLuc inh counter: 51.0*; FLuc stim CS: 0.5; TRAIL sens C8: 26.3

How did CC(=O)N1Cc2cc(C(=O)NCC(F)(F)F)nc(-c3cccc(-c4cccnc4)c3)c2[C@@H]1CCO do in these assays?
TRAIL sens C8: 7.8

How did O=C(N=Nc1c(O)n(Cc2ccccc2)c2ccccc12)c1ccc(O)cc1 do in these assays?
PPC-1+TRAIL kill: 15.0; FLuc inh counter: 50.7*; FLuc stim CS: 0.5; TRAIL sens C8: 39.2

What do the screens show for `COc1ccc(NC2=NCCC(=O)N2Cc2cccs2)cc1`?
PPC-1+TRAIL kill: 2.9; FLuc inh counter: -5.0; FLuc stim CS: 1.1; TRAIL sens C8: -7.3

Results for COCc1c(C(=O)N2CCc3ccccc32)oc2ccccc12 ?
TRAIL sens C8: -12.1

What do the screens show for `CCNC(=S)NNC(=O)c1cc(-c2ccccc2C)nc2ccccc12`?
PPC-1+TRAIL kill: -0.7; FLuc inh counter: 1.6; FLuc stim CS: 1; TRAIL sens C8: 5.3

What do the screens show for `CCOC(=O)c1c(NC(=O)C(=O)N/N=C/c2ccc(O)c(OC)c2)sc2c1CCCCC2`?
PPC-1+TRAIL kill: 14.8; FLuc inh counter: -8.9; FLuc stim CS: 1.1; TRAIL sens C8: -5.5

What do the screens show for `COC(=O)Nc1nnc(/C=C/c2ccc(OC)cc2)s1`?
PPC-1+TRAIL kill: 37.0; FLuc inh counter: 51.8*; FLuc stim CS: 0.5; TRAIL sens C8: 22.6

What do the screens show for `COc1cc2sc3ccc(C#Cc4ccccn4)cc3c(=O)c2cc1OC`?
TRAIL sens C8: 18.4
